Source: ChEMBL document CHEMBL2177006 (J Med Chem, 2012)

Assays:
Beta-secretase 1 [1] = molecular target: T1, Beta-secretase 1 (Homo sapiens, UniProt P56817); assay: Inhibition of BACE1 in human HEK293 cells expressing APP Swedish mutant assessed as inhibition of amyloid beta (1 to 40) production after overnight incubation by sandwich ELISA; format: cell-based
Beta-secretase 1 [2] = molecular target: T1, Beta-secretase 1; assay: Inhibition of human recombinant BACE1 using Glu-Ile-Asp-Leu-Met-Val-Leu-Asp as substrate incubated for 60 mins prior to substrate addition measured after 60 mins by FRET assay
Rattus norvegicus = assay: Antialzheimer activity in Sprague-Dawley rat assessed as reduction in amyloid beta 40 level in CSF at 30 mg/kg, po at 4 hrs by immunoassay relative to control; format: functional; parameters: scale not given: the % may be the effect or the level left
In short: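 At the set time they were euthanized with CO2 for 2 min. CSF was drawn from the cisterna magna with a 30 gauge needle, frozen on dry ice, stored at −80 °C, then assayed for Aβ40 by Meso Scale immunoassay.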

T1 sequence (P56817 whole entry): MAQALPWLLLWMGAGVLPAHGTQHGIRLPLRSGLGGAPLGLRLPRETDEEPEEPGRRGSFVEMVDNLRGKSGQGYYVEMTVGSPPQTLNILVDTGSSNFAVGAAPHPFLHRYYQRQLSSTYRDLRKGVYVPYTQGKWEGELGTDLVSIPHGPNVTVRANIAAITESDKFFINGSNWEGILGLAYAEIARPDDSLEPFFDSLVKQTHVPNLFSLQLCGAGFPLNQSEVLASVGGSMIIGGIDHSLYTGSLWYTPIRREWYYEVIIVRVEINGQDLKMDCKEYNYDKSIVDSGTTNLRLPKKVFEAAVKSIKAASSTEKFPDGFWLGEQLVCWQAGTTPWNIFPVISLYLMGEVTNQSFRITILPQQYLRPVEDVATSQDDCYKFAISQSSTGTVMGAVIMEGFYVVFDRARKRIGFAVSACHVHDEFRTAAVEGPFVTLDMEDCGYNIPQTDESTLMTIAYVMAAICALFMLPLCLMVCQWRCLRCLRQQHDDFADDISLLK

SMILES	IC50 (Beta-secretase 1 [1]) [nM]	IC50 (Beta-secretase 1 [2]) [nM]	Activity (Rattus norvegicus) [%]
C[C@@H](F)C(=O)N[C@@H](Cc1ccc2c(c1)OCO2)[C@H](O)CN[C@H]1CC2(CCC2)Oc2ncc(CC(C)(C)C)cc21	55.5		
CC(=O)N[C@@H](Cc1ccc(OC(F)F)c(OC(F)F)c1)[C@H](O)CN[C@H]1CC2(CCC2)Oc2ncc(CC(C)(C)C)cc21	238	35.2	
CC(C)(C)Cc1cnc2c(c1)[C@@H](NC[C@@H](O)[C@H](Cc1ccc3c(c1)OCO3)NC(=O)c1ccc(F)nc1)CC1(CCC1)O2	69.5	48.4	
CC(=O)N[C@@H](Cc1ccc2c(c1)OCO2)[C@H](O)CN[C@H]1CC2(CCC2)Oc2ncc(CC(C)(C)C)cc21	5.5	8	52
CC(C)(C)Cc1cnc2c(c1)[C@@H](NC[C@@H](O)[C@H](Cc1ccc3c(c1)OCO3)NC(=O)c1cccnc1)CC1(CCC1)O2	67.6	26.1	
CC(C)(C)Cc1cnc2c(c1)[C@@H](NC[C@@H](O)[C@H](Cc1ccc3c(c1)OCO3)NC(=O)c1cccnc1F)CC1(CCC1)O2	64.3	33.2	
CC(C)(C)Cc1cnc2c(c1)[C@@H](NC[C@@H](O)[C@H](Cc1ccc3c(c1)OCO3)NC(=O)c1ccccc1F)CC1(CCC1)O2	1150	76.6	
CC(C)C(=O)N[C@@H](Cc1ccc2c(c1)OCO2)[C@H](O)CN[C@H]1CC2(CCC2)Oc2ncc(CC(C)(C)C)cc21	812		

Now from value to compound, other results behind:

IC50 (Beta-secretase 1 [1]) [nM]	IC50 (Beta-secretase 1 [2]) [nM]	SMILES	Activity (Rattus norvegicus) [%]
27.5	20.4	CC(C)(C)Cc1cnc2c(c1)[C@@H](NC[C@@H](O)[C@H](Cc1ccc3c(c1)OCO3)NC(=O)[C@@H]1CCCO1)CC1(CCC1)O2	
9.3	18.2	COc1ccc(C[C@H](NC(C)=O)[C@H](O)CN[C@H]2CC3(CCC3)Oc3ncc(CC(C)(C)C)cc32)cc1OC	
16.8	5.4	COCC(=O)N[C@@H](Cc1ccc2c(c1)OCO2)[C@H](O)CN[C@H]1CC2(CCC2)Oc2ncc(CC(C)(C)C)cc21	
